Test results: ChEMBL document CHEMBL4368912, “Discovery and Development of N-[4-(1-Cyclobutylpiperidin-4-yloxy)phenyl]-2-(morpholin-4-yl)acetamide Dihydrochloride (SUVN-G3031): A Novel, Potent, Selective, and Orally Active Histamine H3 Receptor Inverse Agonist with Robust Wake-Promoting Activity” (J Med Chem, 2019); call rule not given here

Key:
[1] = Tmax in Wistar rat at 3 mg/kg, po or 1 mg/kg, iv by LC-MS/MS analysis; type: ADME, organism-based; conditions: in vivo
Procedure, shortened: (§1)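 Fasted male Wistar rats were dosed orally and intravenously, with water for injection as the vehicle for both routes, at dosing volumes of 10 mL/kg p.o. and 2 mL/kg i.v.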

[2] = Partition coefficient, log P of the compound; type: physicochemical; conditions: octanol/water
Histamine H3 receptor = Histamine H3 receptor (Homo sapiens, UniProt Q9Y5N1); assay: Displacement of [3]-RAMH from recombinant human histamine H3 receptor expressed in CHO-K1 cell membranes after 60 mins by scintillation counting
[3] = Ratio of drug uptake in Wistar rat brain to plasma at 3 mg/kg, po by LC-MS/MS analysis; type: ADME, organism-based; conditions: brain and plasma, read-out: BPR
Procedure, shortened: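 Fasted male Wistar rats were dosed orally with water for injection as the vehicle. Total brain and plasma concentrations were measured at 1 h after dosing and expressed as a ratio.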

[4] = Dissociation constant, pKa1 of the compound by potentiometric titration assay; type: physicochemical
[5] = AUC (0 to 24 hrs) in Wistar rat at 3 mg/kg, po by LC-MS/MS analysis; type: ADME, organism-based; set-up: dose 3 mg/kg, time < 24 hr, route oral; conditions: in vivo
Procedure, shortened: (§2)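 Fasted male Wistar rats; compound in water for injection, given i.v. (2 mL/kg) or p.o. (10 mL/kg). Plasma exposure measured as AUC0-24hr.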

[6] = Volume of distribution at steady state in Wistar rat at 3 mg/kg, po or 1 mg/kg, iv by LC-MS/MS analysis; type: ADME, organism-based; conditions: Wistar, in vivo, read-out: Vdss; procedure, shortened: as §1
[7] = Oral bioavailability in Wistar rat at 3 mg/kg by LC-MS/MS analysis; type: ADME, organism-based; conditions: in vivo; procedure, shortened: as §1
[8] = Dissociation constant, pKa2 of the compound by potentiometric titration assay; type: physicochemical
[9] = AUC (0 to 24 hrs) in Wistar rat at 1 mg/kg, iv by LC-MS/MS analysis; type: ADME, organism-based; set-up: time < 24 hr, dose 1 mg/kg, route intravenous; conditions: in vivo; for AUC(0-t) at 24 h: Wistar; procedure, shortened: as §2
[10] = Lipophilicity, log D of the compound at pH 7.4; type: physicochemical; conditions: buffer
[11] = Clearance in Wistar rat at 1 mg/kg, iv by LC-MS/MS analysis; type: ADME, organism-based; conditions: in vivo
Procedure, shortened: (§3)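 Fasted male Wistar rats dosed i.v. in water for injection at 2 mL/kg. Clearance and half-life derived from the i.v. plasma profile.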

[12] = Half life in Wistar rat at 1 mg/kg, iv by LC-MS/MS analysis; type: ADME, organism-based; conditions: in vivo; procedure, shortened: as §3
CHO-K1 [13] = assay: Induction of phospholipidosis in CHOK1 cells up to 300 uM incubated for 24 hrs by fluorescent-labeled phospholipid probe NBD-PE based fluorescence assay; type: cell-based, Cricetulus griseus; conditions: chinese hamster, cho-k1, 24 h
CHO-K1 [14] = assay: Cytotoxicity in CHOK1 cells up to 300 uM incubated for 24 hrs by MTT assay; type: cell-based, Cricetulus griseus; conditions: chinese hamster, cho-k1, 24 h

Chain of Histamine H3 receptor (Q9Y5N1 whole entry): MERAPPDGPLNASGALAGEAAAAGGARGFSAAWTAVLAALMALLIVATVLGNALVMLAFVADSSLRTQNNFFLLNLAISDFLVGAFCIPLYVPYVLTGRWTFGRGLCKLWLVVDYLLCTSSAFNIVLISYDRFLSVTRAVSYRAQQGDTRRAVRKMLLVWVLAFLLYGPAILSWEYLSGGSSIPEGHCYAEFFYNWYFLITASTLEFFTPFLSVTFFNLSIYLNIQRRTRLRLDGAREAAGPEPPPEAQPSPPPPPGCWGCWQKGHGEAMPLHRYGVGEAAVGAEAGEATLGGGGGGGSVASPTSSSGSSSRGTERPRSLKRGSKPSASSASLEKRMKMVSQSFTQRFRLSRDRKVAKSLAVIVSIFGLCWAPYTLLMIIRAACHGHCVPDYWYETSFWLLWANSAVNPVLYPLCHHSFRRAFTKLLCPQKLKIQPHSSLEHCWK

With `Cl.Cl.O=C(CN1CCCCC1)Nc1ccc(OC2CCN(C3CCC3)CC2)cc1` the Tmax [1] was 3.33 h, the logP [2] was 3.7 and the Ki (Histamine H3 receptor) was 4.8 nM. For the same molecule, the Kp [3] was 36.6, the pKa [4] was 9.2 and the AUC(0-t) at 24 h [5] was 1390 ng·h/mL. For the same molecule, the Vd [6] was 20 L/kg, the bioavailability [7] was 37% and the pKa [8] was 7.5. For the same molecule, the AUC ([9]; 24 h) was 1855 ng·h/mL and the logD [10] was 1.3.
For `O=C(NCCN1CCCCC1)c1ccc(OC2CCN(C3CCC3)CC2)cc1`, the Ki (Histamine H3 receptor) was 3.2 nM.
`O=C(CN1CCOCC1)Nc1ccc(OC2CCN(C3CCC3)CC2)c(F)c1` showed a Ki (Histamine H3 receptor) of 62 nM.
`O=C(CN1CCOCC1)Nc1ccccc1OC1CCN(C2CCC2)CC1` gave a Ki (Histamine H3 receptor) of over 10000 nM.
`Cl.Cl.O=C(CN1CCCC1CO)Nc1ccc(OC2CCN(C3CCC3)CC2)cc1` (stereo not drawn) showed a clearance [11] of 67 mL/min/kg, a Tmax [1] of 0.58 h and a logP [2] of 2.1. It also gave a Ki (Histamine H3 receptor) of 1.2 nM, a pKa [4] of 8.9 and a half-life [12] of 1.88 h. It also gave an AUC(0-t) at 24 h [5] of 63 ng·h/mL, a Vd [6] of 9 L/kg and a bioavailability [7] of 10%. For the same molecule, the pKa [8] was 6.4, the AUC(0-t) at 24 h [9] was 212 ng·h/mL and the logD [10] was 0.6.
With `Cc1cc(OC2CCN(C3CCC3)CC2)ccc1NC(=O)CN1CCCCC1` the Ki (Histamine H3 receptor) was 3.3 nM.
In the case of `CC(C)N1CCC(Oc2ccc(NC(=O)CN3CCOCC3)cc2)CC1.Cl.Cl`, the clearance [11] is reported as 48 mL/min/kg, the Activity (CHO-K1 [13]) is reported as “Non-Toxic” and the Tmax [1] is reported as 0.42 h. It also gave a logP [2] of 1.8, a Kp [3] of 0.33 and a pKa [4] of 8.9. For the same molecule, the Activity (CHO-K1 [14]) was “Non-Toxic”, the AUC(0-t) at 24 h [5] was 850 ng·h/mL and the Vd [6] was 6 L/kg. The bioavailability [7] was 85%, the pKa [8] was 5 and the AUC(0-t) at 24 h [9] was 340 ng·h/mL. The logD [10] was 0.5.
For `CCOC(=O)N1CCN(CC(=O)Nc2ccc(OC3CCN(C4CCC4)CC3)cc2)CC1`, the Ki (Histamine H3 receptor) was 1.07 nM.
Molecule `CCN(C(=O)CN1CCOCC1)c1ccc(OC2CCN(C3CCC3)CC2)cc1` has a Ki (Histamine H3 receptor) of 10.8 nM.
In the case of `O=C(CN1CCCCC1)Nc1ccc(OC2CCN(C3CCCC3)CC2)cc1`, the Ki (Histamine H3 receptor) is reported as 4.1 nM.
Molecule `Cl.Cl.O=C(CN1CCCC1)Nc1ccc(OC2CCN(C3CCC3)CC2)cc1` has a clearance [11] of 13.6 mL/min/kg, a Tmax [1] of 3.33 h and a logP [2] of 3.2. It also gave a Ki (Histamine H3 receptor) of 1.1 nM, a pKa [4] of 9.1 and an AUC(0-t) at 24 h [5] of 556 ng·h/mL. The Vd [6] was 34.8 L/kg, the bioavailability [7] was 17% and the pKa [8] was 7.4. For the same molecule, the AUC(0-t) at 24 h [9] was 757 ng·h/mL and the logD [10] was 1.2.
`O=C(CN1CCC(O)CC1)Nc1ccc(OC2CCN(C3CCC3)CC2)cc1` gave a Ki (Histamine H3 receptor) of 6.4 nM.
`O=C(CN1CCOCC1)Nc1ccc(CN2CCCC2)cc1` gave a Ki (Histamine H3 receptor) of 114 nM.
With `CN(C(=O)CN1CCOCC1)c1ccc(OC2CCN(C3CCC3)CC2)cc1` the Ki (Histamine H3 receptor) was 4.89 nM.
In the case of `C[C@@H]1CCCN1CCc1ccc(NC(=O)CN2CCOCC2)cc1`, the Ki (Histamine H3 receptor) is reported as 108 nM.
For `O=C(CN1CCOCC1)Nc1cccc(OC2CCN(C3CCC3)CC2)c1`, the Ki (Histamine H3 receptor) was 212 nM.
Molecule `CCN(CC)CC(=O)Nc1ccc(OC2CCN(C3CCC3)CC2)cc1` has a Ki (Histamine H3 receptor) of 11.7 nM.
For `O=C(CN1CCCC1)Nc1ccc(OC2CCN(C3CCCC3)CC2)cc1`, the Ki (Histamine H3 receptor) was 3.8 nM.
In the case of `O=C(CN1CCCN(C2CCC2)CC1)Nc1ccc(OC2CCN(C3CCC3)CC2)cc1`, the Ki (Histamine H3 receptor) is reported as 1.61 nM.
`C[C@@H]1CCCN1CC(=O)Nc1ccc(N2CCOCC2)cc1` showed a Ki (Histamine H3 receptor) of 1460 nM.
Work on `O=C(CN1CCCCCC1)Nc1ccc(OC2CCN(C3CCC3)CC2)cc1` yielded a logP [2] of 4.3, a Ki (Histamine H3 receptor) of 2.6 nM and a pKa [4] of 9.2. For the same molecule, the pKa [8] was 7.6 and the logD [10] was 1.7.
`COc1cc(OC2CCN(C3CCC3)CC2)ccc1NC(=O)CN1CCOCC1` showed a Ki (Histamine H3 receptor) of 90.8 nM.
Molecule `O=C(CN1CCOCC1)Nc1ccc(OC2CCN(C3CCC3)CC2)cc1F` has a Ki (Histamine H3 receptor) of 14.9 nM.
`O=C(CN1CCC(F)(F)CC1)Nc1ccc(OC2CCN(C3CCC3)CC2)cc1` gave a Ki (Histamine H3 receptor) of 23.6 nM.
`CC(C)N1CCC(Oc2ccc(C(=O)NCCN3CCCC3)cc2)CC1` showed a Ki (Histamine H3 receptor) of 10.4 nM.
With `O=C(CN1CCOCC1)Nc1ccc(OC2CCNCC2)cc1` the Ki (Histamine H3 receptor) was over 10000 nM.
